hIAP act – increases human intestinal alkaline phosphatase activity; P09923; activation factor at 10 µM; AID 2524; purified human IAP, CDP-Star luminescence, 30 min; hits give high values; 1 = vehicle-only enzyme, 0 = enzyme-free background; 330,000 compounds, 0.16% hits;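 active = activation factor of the enzyme at least 2-fold when tested at 20 µM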
Target sequence (P09923 whole entry, looked up): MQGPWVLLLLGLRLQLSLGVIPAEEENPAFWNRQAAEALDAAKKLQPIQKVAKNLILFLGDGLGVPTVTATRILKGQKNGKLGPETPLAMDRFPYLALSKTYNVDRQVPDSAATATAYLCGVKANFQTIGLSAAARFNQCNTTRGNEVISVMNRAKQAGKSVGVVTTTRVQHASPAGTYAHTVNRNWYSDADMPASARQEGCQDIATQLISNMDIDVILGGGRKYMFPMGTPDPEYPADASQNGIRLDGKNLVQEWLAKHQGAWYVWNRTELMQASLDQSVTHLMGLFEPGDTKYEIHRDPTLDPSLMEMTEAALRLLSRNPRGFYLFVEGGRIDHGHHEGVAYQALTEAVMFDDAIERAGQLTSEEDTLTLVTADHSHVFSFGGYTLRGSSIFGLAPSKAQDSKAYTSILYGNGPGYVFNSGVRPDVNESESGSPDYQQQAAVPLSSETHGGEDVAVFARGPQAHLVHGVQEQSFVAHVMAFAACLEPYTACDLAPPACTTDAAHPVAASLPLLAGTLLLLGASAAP
bIAP activator – intestinal alkaline phosphatase (bovine) activation; 200,000 compounds, 0.17% hits; activation factor at 20 µM; purified bovine IAP, CDP-star luminescence, 30 min; hits give high values; fold of DMSO-control signal, blank-subtracted; AID 1016;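 active = activation factor of 2 or more at 20 µM, a signal rise over negative controls twice the positive control's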
mIAP activ – increases mouse intestinal alkaline phosphatase activity. muIAP, CDP-Star luminescence, 30 min; hits give high values; 1 = vehicle-only enzyme signal, 0 = enzyme-free wells. activation factor at 10 µM. 330,000 compounds, 0.24% hits;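 active = activation factor of at least 2 at 20 µM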
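System: Mouse IAP enzyme | Also added: CDP-Star substrate | Dosing: Compounds dispensed in DMSO | Schedule: 30 min enzyme-substrate-compound incubation at room temperature | Technique: Chemiluminescence readout | Control set: DMSO-only wells and no-enzyme negative control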
bIAP inhibitor – intestinal alkaline phosphatase (bovine) inhibition; purified bovine IAP, CDP-star luminescence, 30 min; inhibition, % at 20 µM; 190,000 tested, under 10 active; AID 1019;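 active = over 50% inhibition of intestinal alkaline phosphatase at 20 µM in the single-dose screen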
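System: purified bovine intestinal alkaline phosphatase (IAP) enzyme; Input: IAP diluted 1/65,000,000 in the well; Measured by: CDP-star luminescence signal; Compound dosing: 20 µM single dose; Incubation: 30 min reaction at room temperature.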
hIAP block – blocks human intestinal alkaline phosphatase; purified IAP, CDP-Star luminescence, 30 min; inhibition, % at 10 µM; 330,000 compounds, 0.12% hits; P09923;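 active = inhibition reaching a set limit with compound at 10 µM in the primary screen, cut at about 35% in these data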
mIAP inh – blocks mouse intestinal alkaline phosphatase. purified mouse IAP, CDP-Star luminescence, 30 min. inhibition, % at 10 µM. 330,000 compounds, 0.2% hits. AID 2806;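 active = inhibition of at least 40% at 10 µM in the primary screen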
Large screens that a line does not name were inactive. A selection: hits, their analogues and other compounds. The true share with any hit is near 0.79%.

N#Cc1ccc(NC(=O)Nc2ccc(Cl)cc2)cc1	mIAP activ 2.2
CN(C)C(=O)CSc1ccc(S(=O)(=O)N2CCOCC2)cn1	none (no result: bIAP activator, bIAP inhibitor)
Cc1ccc(NC(=O)c2cc(-c3ccccc3O)n[nH]2)cc1Cl	none (no result: bIAP activator, bIAP inhibitor)
Cc1ccc(N(C(=O)Cn2nnc(-c3ccccc3)n2)C(C(=O)NC2CCCCC2)c2ccccn2)cc1C (stereo unspecified)	none
COc1cc(/C=c2\s/c(=C(/C#N)C(=O)N3CCCC3)n(-c3ccccc3)c2=O)ccc1O	mIAP inh 42 (no result: bIAP inhibitor)
OC[C@@H]1[C@@H](c2ccc(Cl)cc2)C(c2ccccc2)=NN1c1ccccc1	mIAP activ 2.05 (no result: hIAP act, bIAP activator, bIAP inhibitor, hIAP block)
Nc1ncc2c(n1)-c1ccccc1CC2	none
CCc1cccc(CN2CCC(CNC(=O)Nc3ccc(Cl)cc3)CC2)c1	mIAP activ 3.59
O=C(COC(=O)c1cccnc1Cl)NCCc1ccc(F)cc1	none (no result: bIAP activator, bIAP inhibitor)
NC(=S)N/N=C/c1ncc(C(F)(F)F)cc1Cl	none (no result: bIAP activator, bIAP inhibitor)
COc1ccc(CC(=O)N(C)CC(=O)Nc2ccc(F)cc2)cc1S(=O)(=O)N1CCOCC1	none (no result: bIAP activator, bIAP inhibitor)
CCOC(=O)c1ccc(NC(=S)NC(=O)C2CCCC2)cc1	none (no result: bIAP activator, bIAP inhibitor)
Cc1ccc(S(=O)(=O)N2[C@@H](c3cccc(Cl)c3)C(C(=O)O)=CC[C@H]2c2cccc(Cl)c2)cc1	mIAP inh 42.0 (no result: bIAP activator, bIAP inhibitor)
COc1ccc(-c2nc(-c3ccc(C(=O)O)cc3)no2)cc1	none (no result: bIAP activator, bIAP inhibitor)
COCCn1c(COc2cccc(OC)c2)nnc1SCC(=O)NC1CCCCC1	none (no result: bIAP activator, bIAP inhibitor)
CCO[C@@H]1OC(C(N)=O)=C[C@H](C2CCCCC2)[C@H]1CCCO	mIAP inh 45 (no result: bIAP activator, bIAP inhibitor)
CCOc1ccccc1NC(=S)N1C2CCC1CC(NC(=O)NC13CC4CC(CC(C4)C1)C3)C2 (stereo unspecified)	mIAP activ 2.1
COc1cccc(NC(=O)CN(C)C(=O)CCCc2nc3ccccc3c(=O)[nH]2)c1	none (no result: bIAP activator, bIAP inhibitor)
CCOC(=O)CN1NC2(CCCCCCC2)NC1=S	none (no result: bIAP activator, bIAP inhibitor)
COCc1cc(C)nc(SCc2ccc(Br)cc2)c1C#N	none (no result: bIAP activator, bIAP inhibitor)
O=S(=O)(NC(=S)c1ccccc1)c1ccc(F)cc1	none (no result: bIAP activator, bIAP inhibitor)
CCc1ccc(NC(=O)C(CC)Sc2nc3cc4c(cc3c(=O)n2Cc2ccco2)OCO4)cc1 (stereo unspecified)	bIAP activator 2.9
Cn1cnc2c1c(=O)n(Cc1cccc(Cl)c1)c(=O)n2C	none (no result: bIAP activator, bIAP inhibitor)
CC(COc1ccccc1Cc1ccccc1)N1CCCCC1 (stereo unspecified)	hIAP block 40.3 (no result: bIAP activator, bIAP inhibitor)
COc1cccc2cc(C(=O)OCC(=O)NCc3ccc4c(c3)OCO4)c(=O)oc12	none (no result: bIAP activator, bIAP inhibitor)
C/C=C\C(=O)Nc1cccc(C2=NOC3(C2)C[C@@H](C(N)=O)N(C(=O)c2ccccc2)C3)c1 (stereo partly specified)	mIAP inh 44 (no result: bIAP activator, bIAP inhibitor)
COC(=O)c1ccc(N2CCOCC2)c(NC(=O)Nc2cccc(OC)c2)c1	none
CCCCCCOc1ccc(C(=O)NCCCn2ccnc2)cc1	bIAP activator 2
CC(C)CC(C(=O)Nc1cccc(O)c1)N1C(=O)c2ccccc2C1=O (stereo unspecified)	none (no result: bIAP activator, bIAP inhibitor)
COc1ccc(NC(=O)C2CCC(CNc3c(N4CCC(C)CC4)c(=O)c3=O)CC2)cc1OC (stereo unspecified)	bIAP activator 3.1
COc1ccc(-c2[nH]ncc2C2N=C(N)Nc3nc4ccccc4n32)cc1 (stereo unspecified)	bIAP activator 2.2
O=C(CCSc1ccccc1Cl)NNC(=O)c1ccncc1	none (no result: bIAP activator, bIAP inhibitor)
CC(NC(=O)c1cccc(S(=O)(=O)N2CCCCCC2)c1)c1ccccc1 (stereo unspecified)	none (no result: bIAP activator, bIAP inhibitor)
Cn1cc(NC(=O)Nc2ccc(C(F)(F)F)cc2)c(C(F)(F)F)n1	mIAP activ 2.9 (no result: bIAP activator, bIAP inhibitor)
O=C(Nc1nc(-c2ccc(Cl)cc2)cs1)NC1CCCCC1	mIAP activ 3.7
CCOC(=O)C(CC)Sc1nc2c(c(=O)[nH]c(=O)n2C)n1CCc1ccccc1 (stereo unspecified)	bIAP activator 2.8
CSc1nsc(SC)c1NC(=O)OCc1ccccc1	none
COc1ccc(CNC(=O)C(C)n2ccc3cc(S(=O)(=O)N4CCCCCC4)ccc32)cc1 (stereo unspecified)	mIAP activ 2.1 (no result: bIAP activator, bIAP inhibitor)
CN(C)c1ccc(N2C(=O)CSC2=S)cc1	mIAP inh 46.8
CCCCc1c(O)nc(SCC(=O)NC(C)(C)C)n(-c2ccccc2C)c1=O	mIAP inh 42
Cc1cccc(NC2=NC3(CCCCC3)N=C(N)N2)c1C	bIAP activator 2.7

Compound activity from PubChem BioAssay.
